Format in all cases: protein-complex assay
The target of experiment [1] is T1, Protein farnesyltransferase (Homo sapiens, UniProt P49354+P49356). Nature of the experiment: Inhibitory activity against farnesyltransferase (FPT) (20 ug/mL). In outline: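 Primary scintillation proximity assay (SPA) following the kit protocol, with a biotinylated substrate peptide bearing the K-Ras carboxy-terminal sequence.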
The target of experiment [2] is T1, Protein farnesyltransferase. Nature of the experiment: Inhibitory activity against recombinant human farnesyltransferase.
Experiment [3] deals with Geranylgeranyl transferase type I (Homo sapiens, UniProt P49354+P53609). Kind of experiment: Inhibitory activity against Geranylgeranyl transferase type I.
In experiment [4] the target is Protein farnesyl/geranylgeranyl transferase (Homo sapiens) (UniProt P49354+P49356+P53609). Nature of the experiment: Selectivity was expressed as the ratio of the Geranylgeranyl transferase type I to FPT inhibitory activities (IC50).

Usually inhibition stands for the change of the read-out against control, counted positive when it falls. In experiment [1], `O[C@@H]1c2cc(F)ccc2S[C@@H]1Cn1ccnc1` had an inhibition of 23%.
In general, IC50 refers to the concentration that gives 50% inhibition. For `O=S1(=O)c2cc(Cl)ccc2C(OCc2ccc(Cl)cc2Cl)C1Cn1ccnc1` (centres undefined), in experiment [1], the inhibition was determined as 60%. Also, the IC50 in experiment [2] is 45.9 µM.
Regarding `CC(=O)N1CCN(c2nc(CO[C@@H]3c4cc(C(C)(C)C)ccc4S[C@@H]3Cn3ccnc3)ns2)CC1`, the IC50 in experiment [3] was greater than 39 µM. Also, in experiment [1], the inhibition turned out to be 86%.
Take `Clc1ccc(COC2c3c(Cl)cc(Cl)cc3SC2Cn2ccnc2)cc1` (centres undefined): the IC50 in experiment [3] stood at 18.8 µM; in experiment [2] it was 1.4 µM. The compound also yielded an inhibition in experiment [1] of 83%. Further, in experiment [4], the Selectivity ratio amounted to 13.4.
In the same order, the values of `Clc1ccc(COC2c3cc(Cl)ccc3SC2Cn2ccnc2)c(Cl)c1` (centres undefined) are 0.7 µM, 0.2 µM, 99% and 3.5.
Take `NC1CCC(C(=O)N2CCC(=C3c4ccc(Cl)cc4CCc4cccnc43)CC2)CC1` (centres undefined): the IC50 in experiment [2] worked out at 5 µM.
Still for that read-out and setting: the value for `CC(C)(C)CC(=O)N1CCC(=C2c3ccc(Cl)cc3CCc3cccnc32)CC1` was 9.8 µM; that for `C=C1CC2C3C=C(Cl)C4=CC(=O)C(Br)CC4(C)C3CCC2(C)[C@@]1(O)C(C)=O` (some centres undefined) was 1.8 µM.
In experiment [1], `O[C@@H]1c2ccc(C(F)(F)F)cc2S[C@@H]1Cn1ccnc1` yielded an inhibition of 42%.
As for `O=C(O)c1ccc(C(=O)N2CCC(=C3c4ccc(Cl)cc4CCc4cccnc43)CC2)cc1`, the IC50 in experiment [2] is 5.3 µM.
For the compound `Clc1cc(Cl)c2c(c1)[C@@H](OCc1ccsc1Cl)[C@@H](Cn1ccnc1)S2`, the IC50 in experiment [3] came out at 16.2 µM; in experiment [2], 1.6 µM. Further, the inhibition in experiment [1] came to 86%. Also, the Selectivity ratio in experiment [4] amounted to 10.1.
Consider `Clc1ccc(COC2c3ccc(Cl)cc3SC2Cn2ccnc2)c(Cl)c1` (centres undefined), for which the inhibition in experiment [1] turned out to be 75%. The IC50 in experiment [2] came out at 5.4 µM.
Turning to `Clc1cccc2c1[C@@H](OCc1ccsc1Cl)[C@@H](Cn1ccnc1)S2`, the IC50 in experiment [3] was found to be 36.5 µM; in experiment [2] it was 1.3 µM. In experiment [1], this compound gave an inhibition of 89%. Also, in experiment [4], the Selectivity ratio is 28.1.
In the case of `O=C(Cc1ccccn1)N1CCC(=C2c3ccc(Cl)cc3CCc3cccnc32)CC1`, the IC50 in experiment [2] was 2 µM.
Turning to `Fc1ccc2c(c1)[C@@H](OCc1ccc(Cl)c(Cl)c1)[C@@H](Cn1ccnc1)S2`, the IC50 in experiment [3] came to 9.8 µM; in experiment [2] it was 0.7 µM. Further, the inhibition in experiment [1] turned out to be 96%. In addition, the Selectivity ratio in experiment [4] was determined as 14.
Take `Clc1ccc(COC2c3c(Cl)cc(Cl)cc3SC2Cn2ccnc2)c(Cl)c1` (centres undefined): the inhibition in experiment [1] turned out to be 60%. Moreover, in experiment [2], the IC50 was found to be 12.3 µM.
In the same order, the values of `Clc1ccc2c(c1)S[C@H](Cn1ccnc1)[C@@H]2OCc1c(Cl)ccc2c1OCO2` are 80% and 3.2 µM.
Consider `Clc1ccc2c(c1)S[C@H](Cn1ccnc1)[C@@H]2OCc1ccc(Cl)s1`, for which the IC50 in experiment [3] came to 5 µM; in experiment [2], 2 µM. In experiment [1], this compound came in with an inhibition of 88%. For the same compound, the Selectivity ratio in experiment [4] amounted to 2.5.
In the same order, the values of `Clc1sccc1CO[C@@H]1c2cc(Br)ccc2S[C@@H]1Cn1ccnc1` are 14.2 µM, 1.1 µM, 88% and 12.9.
With `O[C@@H]1c2cc(Br)ccc2S[C@@H]1Cn1ccnc1`, the inhibition in experiment [1] is 44%.
Still for that read-out and setting: the value for `Clc1ccc2c(c1)S[C@H](CN1CCOCC1)[C@@H]2OCc1ccsc1Cl` was 2%.
Regarding `O=C(Nc1ccncc1)C1CCN(C2c3ccc(Cl)cc3CCc3cccnc32)CC1` (centres undefined), the IC50 in experiment [2] was found to be 9.2 µM.
Consider `Clc1sccc1CO[C@@H]1c2ccc3ccccc3c2S[C@@H]1Cn1ccnc1`, for which the half-inhibitory concentration (IC50) in experiment [3] worked out at 15 µM; in experiment [2] it was 1.5 µM. In experiment [1], this compound had an inhibition of 76%. Moreover, the Selectivity ratio in experiment [4] was 10.
For the compound `O=C(Cc1ccncc1)N1CCC(=C2c3ccc(Cl)cc3CCc3ccc[n+]([O-])c32)CC1`, the IC50 in experiment [2] is 2.1 µM.
`Clc1ccc2c(c1)S[C@H](Cn1ccnc1)[C@@H]2OCc1ccsc1` displayed an inhibition in experiment [1] of 95%. Moreover, the IC50 in experiment [2] was determined as 16 µM.
On to `O[C@@H]1c2cccc(Cl)c2S[C@@H]1Cn1ccnc1`, for which the inhibition in experiment [1] amounted to 44%.
As for `Clc1cc2c(cc1Cl)C(OCc1ccsc1Cl)C(Cn1ccnc1)S2` (centres undefined), the IC50 in experiment [3] stood at 2.9 µM; in experiment [2], 1.4 µM. This compound also showed an inhibition in experiment [1] of 93%. Moreover, the Selectivity ratio in experiment [4] turned out to be 2.1.
On the same counts, the results for `Clc1sccc1CO[C@@H]1c2ccccc2S[C@@H]1Cn1ccnc1` are 46.8 µM, 1.1 µM, 94% and 42.5.
`Clc1ccc2c(c1)C(OCc1ccsc1Cl)C(Cn1ccnc1)S2` (centres undefined): the inhibition in experiment [1] came to 92%. For the same compound, the IC50 in experiment [2] was found to be 2.5 µM.
Take `Fc1ccc2c(c1)[C@@H](OCc1c(Cl)cccc1Cl)[C@@H](Cn1ccnc1)S2`: the inhibition in experiment [1] is 90%. Also, in experiment [2], the IC50 amounted to 2.7 µM.
On the same counts, the results for `Clc1sccc1CO[C@@H]1c2cc3c(cc2S[C@@H]1Cn1ccnc1)CCCC3` are 61% and 10.8 µM.
As for `O[C@H]1c2cc3c(cc2S[C@H]1Cn1ccnc1)CCCC3`, the IC50 in experiment [2] was greater than 70 µM.
`Fc1ccc2c(c1)S[C@H](Cn1ccnc1)[C@@H]2OCc1ccsc1` returned an inhibition in experiment [1] of 91%. The IC50 in experiment [2] worked out at 13.6 µM.
For the compound `Clc1ccc2c(c1)S[C@H](Cn1ccnc1)[C@@H]2OCc1c(Cl)sc2ccccc12`, the IC50 is 38 µM in experiment [3] and 2 µM in experiment [2]. Besides, the inhibition in experiment [1] amounted to 68%. Besides, the Selectivity ratio in experiment [4] came out at 19.
On to `COC(=O)[C@@H](Cc1ccccc1)NC(=O)[C@@H](Cc1c[nH]c2ccccc12)NC(=O)[C@H](Cc1ccccc1)CP(=O)(O)O`, for which, in experiment [2], the IC50 was determined as 0.7 µM.
In experiment [1], `FC(F)(F)c1ccc2c(c1)S[C@H](Cn1ccnc1)[C@@H]2OCc1ccsc1Cl` registered an inhibition of 75%. Further, in experiment [2], the IC50 came to 10.7 µM.
On to `O=C(Cc1cccnc1)N1CCC(=C2c3ccc(Cl)cc3CCc3cccnc32)CC1`, for which the IC50 in experiment [2] is 0.6 µM.
Take `[O-][S+]1c2cc(Cl)ccc2[C@@H](OCc2ccsc2Cl)[C@H]1Cn1ccnc1` (some centres undefined): the inhibition in experiment [1] came out at 79%. The IC50 in experiment [2] stood at 20.8 µM.
Turning to `O=C(Cc1ccccc1)N1CCC(=C2c3ccc(Cl)cc3CCc3cccnc32)CC1`, the IC50 in experiment [2] is 0.8 µM.
Take `O=C(Nc1ccccn1)N1CCN(C2c3ccc(Cl)cc3CCc3cccnc32)CC1` (centres undefined): the IC50 in experiment [2] amounted to 0.95 µM.
Turning to `O=C(Cc1ccncc1)N1CCC(=C2c3ccccc3CSc3ccccc32)CC1`, the IC50 in experiment [2] turned out to be 2.3 µM.
As to `Clc1ccc2c(c1)S[C@H](Cn1ccnc1)[C@@H]2OCc1cc(Cl)sc1Cl`, the inhibition in experiment [1] is 89%.
In the case of `[O-][n+]1ccc(CN2CCC(=C3c4ccccc4CCc4cccnc43)CC2)cc1`, the IC50 in experiment [2] is 1830 µM.
For `Cc1onc(-c2ccccc2)c1CO[C@@H]1c2ccc(Cl)cc2S[C@@H]1Cn1ccnc1`, the inhibition in experiment [1] was 90%. The IC50 in experiment [2] turned out to be 2.5 µM.
Take `Clc1sccc1CO[C@@H]1c2c(ccc3c2CCCC3)S[C@@H]1Cn1ccnc1`: the figures for the half-maximal inhibitory concentration (IC50) in experiment [3] and in experiment [2] were 16.8 µM and 0.2 µM, respectively. In experiment [1], this compound yielded an inhibition of 90%. For the same compound, the Selectivity ratio in experiment [4] stood at 84.
`Clc1ccc2c(c1)C(OCc1c(Cl)cccc1Cl)C(Cn1ccnc1)S2` (centres undefined) displayed an inhibition in experiment [1] of 85%. Besides, the IC50 in experiment [2] was determined as 5.3 µM.
Turning to `O=C(Nc1ccncc1)N1CCC(=C2c3ccc(Cl)cc3CCc3cccnc32)CC1`, in experiment [2], the IC50 is 0.87 µM.
In experiment [1], `OC1c2ccc(Cl)cc2SC1Cn1ccnc1` (centres undefined) had an inhibition of 58%.
Same read-out and setting: in the case of `OCc1nccn1C[C@H]1Sc2cc(Cl)ccc2[C@H]1OCc1ccsc1Cl` it was 30%; in that of `O[C@@H]1c2ccc(F)cc2S[C@@H]1Cn1ccnc1`, 38%.
Turning to `Fc1ccc2c(c1)[C@@H](OCc1ccsc1Cl)[C@@H](Cn1ccnc1)S2`, the IC50 in experiment [3] was determined as 34.1 µM; in experiment [2], 1.8 µM. Besides, in experiment [1], the inhibition was 95%. For the same compound, the Selectivity ratio in experiment [4] was 18.9.
As for `OC1c2cc(Cl)ccc2SC1Cn1ccnc1` (centres undefined), in experiment [2], the IC50 is greater than 75 µM.
On to `CC(C)C(CP(=O)(O)C(Cc1ccccc1)NC(=O)OCc1ccccc1)C(=O)N[C@H](Cc1c[nH]c2ccccc12)C(=O)N[C@H](C)C(=O)O` (some centres undefined), for which the IC50 in experiment [2] came out at 1 µM.
On the same count and under the same terms, in the case of `O=C(Cc1cccnc1)N1CCN(C(c2ccc(Cl)cc2)c2ccccn2)CC1` (centres undefined) it was 38.3 µM.
Turning to `Clc1ccc2c(c1)S[C@H](Cn1ccnc1)[C@@H]2OCc1ccc(Cl)c(Cl)c1`, the IC50 in experiment [3] stood at 12.9 µM; in experiment [2], 1.2 µM. The inhibition in experiment [1] was determined as 95%. Moreover, the Selectivity ratio in experiment [4] is 10.8.
With `CN1CCC(C2c3ccccc3CCc3cccnc32)CC1` (centres undefined), in experiment [2], the IC50 came to 724 µM.
The same measure, in the same setting: the value for `O=C(Cc1ccncc1)N1CCC(=C2c3ccccc3CCc3ccccc32)CC1` was 1.14 µM.
As for `Fc1ccc2c(c1)[C@@H](OCc1c(F)cccc1Cl)[C@@H](Cn1ccnc1)S2`, the inhibition in experiment [1] was 94%. For the same compound, in experiment [2], the IC50 came out at 2.3 µM.
As for `O=C(Cc1ccccc1)N1CCN(C2c3ccc(Cl)cc3CCc3cccnc32)CC1` (centres undefined), the IC50 in experiment [2] is 2.7 µM.
The compound `Cc1cccc2c1[C@@H](O)[C@@H](Cn1ccnc1)S2` registered an inhibition in experiment [1] of 14%. Further, the IC50 in experiment [2] was found to be 266 µM.
In experiment [1], `Clc1ccc2c(c1)S[C@H](Cn1ccnc1)[C@@H]2OCc1cscn1` gave an inhibition of 90%. In experiment [2], the IC50 turned out to be 10.7 µM.
On the same counts, the results for `Clc1ccc2c(c1)S[C@H](Cn1ccnc1)[C@@H]2OCc1ccsc1Cl` are 96% and 2.3 µM.
For the compound `O=C(Nc1cccnc1)N1CCN(C2c3ccc(Cl)cc3CCc3cccnc32)CC1` (centres undefined), the IC50 in experiment [2] turned out to be 1.3 µM.
As to `C=CCO[C@@H]1c2ccc(Cl)cc2S[C@@H]1Cn1ccnc1`, in experiment [1], the inhibition was 88%. In addition, the IC50 in experiment [2] came out at 8.5 µM.
In the same order, the values of `Fc1cccc(Cl)c1CO[C@@H]1c2ccc(Cl)cc2S[C@@H]1Cn1ccnc1` are 92% and 4.4 µM.
In the same order, the values of `Clc1cccc2c1S[C@H](Cn1ccnc1)[C@@H]2OCc1ccsc1Cl` are 92% and 6 µM.

The values above are taken from ChEMBL document CHEMBL1130261, “Identification of novel farnesyl protein transferase inhibitors using three-dimensional database searching methods” (J Med Chem, 1997).
